{"data": "Published values pooled from the literature", "target": "Insulin receptor-related protein (INSRR, Homo sapiens, UniProt P14616)"}
{"SMILES": "Cc1ccc(C(=O)Nc2ccc(CN3CCN(C)CC3)c(C(F)(F)F)c2)cc1C#Cc1cnc2cccnn12", "test": "cell-free assay", "setting": "23.5 nM", "quantity": "remaining signal", "value": "100%"}
{"SMILES": "CCCS(=O)(=O)Nc1ccc(F)c(C(=O)c2c[nH]c3ncc(-c4ccc(Cl)cc4)cc23)c1F", "test": "enzyme activity, inhibitor", "setting": "1 µM", "quantity": "inhibition", "value": "< 10%"}
{"SMILES": "COc1cc2nccc(Oc3ccc(NC(=O)c4c5n(n(-c6ccc(F)cc6)c4=O)CCCC5)cc3)c2cc1OC", "test": "enzyme activity, inhibitor", "setting": "0.1 µM", "quantity": "inhibition", "value": "5%"}
{"SMILES": "CNC(=O)c1cc(Oc2ccc(NC(=O)Nc3ccc(Cl)c(C(F)(F)F)c3)cc2)ccn1", "test": "enzyme activity, inhibitor", "setting": "0.3 µM", "quantity": "inhibition", "value": "-25%"}
{"SMILES": "Cc1nc(Cc2cccc(C(F)(F)F)c2)sc1-c1ccc(C(N)=O)nc1", "test": "cell-free assay, competition with immobilised ligand", "setting": "1 µM", "quantity": "remaining binding", "value": "100%"}
{"SMILES": "CC(C)(C)c1nc(-c2cccc(NS(=O)(=O)c3c(F)cccc3F)c2F)c(-c2ccnc(N)n2)s1", "test": "enzyme activity, inhibitor, radiometric", "setting": "1 µM", "quantity": "remaining activity", "value": "103%"}
{"SMILES": "Cn1c(=O)n(-c2ccc(C(C)(C)C#N)cc2)c2c3cc(-c4cnc5ccccc5c4)ccc3ncc21", "test": "enzyme activity, inhibitor", "setting": "10 µM", "quantity": "remaining activity", "value": "80%"}
{"SMILES": "COc1cc2ncnc(Nc3ccc(Oc4ccccc4)cc3C)c2cc1OC", "test": "enzyme activity, inhibitor", "setting": "1 µM", "quantity": "inhibition", "value": "3%"}
{"SMILES": "COc1cc(/C=C/C(=O)CC(=O)/C=C/c2ccc(O)c(OC)c2)ccc1O", "test": "enzyme activity, inhibitor", "setting": "1 µM", "quantity": "activity vs control", "value": "84%"}
{"SMILES": "CC1=C(C#N)C(c2ccc3c(c2)c(NC(=O)c2ccccc2C)nn3C)C(C#N)=C(C)N1", "test": "cell-free assay, competition with immobilised ligand", "setting": "1 µM", "quantity": "remaining binding", "value": "100%"}
{"SMILES": "CC/C(=N\\NC(=O)NCc1cccc(O)c1)c1ccc(O)c(C)c1O", "test": "enzyme activity, inhibitor", "setting": "0.1 µM", "quantity": "inhibition", "value": "1.7%"}
{"SMILES": "CC(C)(C)C(=O)c1sc(NC2CCCCC2)nc1N", "test": "enzyme activity, inhibitor", "setting": "10 µM", "quantity": "remaining activity", "value": "93%"}
{"SMILES": "Cc1cnc(NC2CCOCC2)nc1-n1cnc(C(=O)NC(CN)c2cc(F)cc(Cl)c2)c1 (stereo not shown)", "test": "enzyme activity, inhibitor, radiometric", "setting": "1 µM", "quantity": "remaining activity", "value": "70%"}
{"SMILES": "COc1cc(-c2cn(C3CCc4c(F)cccc4N(CC(F)(F)F)C3=O)nn2)ccc1-n1cnc(C)c1 (stereo not shown)", "test": "cell-free assay, competition with immobilised ligand", "setting": "1 µM", "quantity": "remaining binding", "value": "100%"}
{"SMILES": "O=C(Nc1cnn(-c2csc(C(=O)NC3COC3)c2)c1)Nc1c(F)cccc1Cl", "test": "enzyme activity, inhibitor", "setting": "5 µM", "quantity": "remaining activity", "value": "75.9%"}
{"SMILES": "COc1cc(Nc2cnc(C#N)c(O[C@H](C)CN(C)C)n2)ncc1-c1cnn(C)c1", "test": "enzyme activity, inhibitor, radiometric", "setting": "10 µM", "quantity": "remaining activity", "value": "89%"}
{"SMILES": "CN(C)c1ncnc(-c2ccc3nc(Nc4cc(CN5CCN(C(=O)CC(F)(F)F)CC5)ccn4)[nH]c3c2)c1Cl", "test": "cell-free assay, competition with immobilised ligand", "setting": "1 µM", "quantity": "remaining binding", "value": "95%"}
{"SMILES": "O=C1NC(=O)c2cc(Nc3ccc(F)cc3)c(Nc3ccc(F)cc3)cc21", "test": "cell-free assay", "setting": "0.5 µM", "quantity": "remaining signal", "value": "111%"}
{"SMILES": "Cc1cc(NC(=O)c2cccc(S(F)(F)(F)(F)F)c2)cc(-n2ccn3nc(-c4cccnc4)cc23)c1", "test": "cell-free assay, competition with immobilised ligand", "setting": "1 µM", "quantity": "remaining binding", "value": "100%"}
{"SMILES": "CCCOc1ccc(OC)c(F)c1C(=O)c1ccc(C(=O)N[C@@H]2CNC[C@H]2NC(=O)c2ccc3[nH]ncc3c2)cc1", "test": "enzyme activity, inhibitor", "setting": "10 µM", "quantity": "remaining activity", "value": "87%"}
{"SMILES": "Cc1ccc(Nc2nccc(N(C)c3ccc4c(C)n(C)nc4c3)n2)cc1S(N)(=O)=O", "test": "enzyme activity, inhibitor", "setting": "10 µM", "quantity": "inhibition", "value": "41%"}
{"SMILES": "O=C1Nc2ccc(Cl)cc2C1=Cc1cc(Cl)c(O)c(Cl)c1", "test": "cell-free assay", "setting": "0.5 µM", "quantity": "remaining signal", "value": "100%"}
{"SMILES": "O=C(Nc1cccnn1)N1CCC(=Cc2cccc(Oc3ccc(C(F)(F)F)cn3)c2)CC1", "test": "cell-free assay, competition with immobilised ligand", "setting": "1 µM", "quantity": "remaining binding", "value": "100%"}
{"SMILES": "CCN(CC)CCNC(=O)c1c(C)[nH]c(/C=C2\\C(=O)Nc3ccc(F)cc32)c1C", "test": "enzyme activity, inhibitor", "setting": "10 µM", "quantity": "inhibition", "value": "78%"}
{"SMILES": "CN(C)CC#Cc1ccc(OCCCc2sc(N3CCc4cccc(C(=O)Nc5nc6ccccc6s5)c4C3)nc2C(=O)O)c(F)c1", "test": "cell-free assay, competition with immobilised ligand", "setting": "1 µM", "quantity": "remaining binding", "value": "90%"}
{"SMILES": "Cc1ccc(NC(=O)c2ccc(C)c(C(F)(F)F)c2)cc1C#Cc1nn(C2CCC(O)CC2)c2ncnc(N)c12 (stereo not shown)", "test": "cell-free assay", "setting": "10 µM", "quantity": "remaining signal", "value": "107%"}
{"SMILES": "CN([C@@H]1CCc2c(CC(=O)O)c3cc(S(C)(=O)=O)ccc3n2C1)S(=O)(=O)c1ccc(F)cc1", "test": "cell-free assay, competition with immobilised ligand", "setting": "1 µM", "quantity": "remaining binding", "value": "100%"}
{"SMILES": "CC(C)(O)[C@H]1CC[C@H](Nc2ccc3ncc(-c4cccc(C(F)(F)F)c4)n3n2)CC1", "test": "enzyme activity, inhibitor", "setting": "1 µM", "quantity": "remaining activity", "value": "77%"}
